From ChEMBL document CHEMBL3580567 (J Med Chem, 2015)
Active and inactive are the calls of the source. No cut-off for these calls is given here.

Key:
[1] = biological target: Melatonin receptor type 1A (Homo sapiens, UniProt P48039); assay: Displacement of 2-[125I]-iodomelatonin from human melatonin receptor-1 transfected in CHO cell membranes after 120 mins
Homo sapiens = species: Homo sapiens; assay: Selectivity ratio of Ki for human melatonin receptor-1 to Ki for human melatonin receptor-2
[2] = (§1) Induction of primary neuronal stem cell differentiation derived from subgranular zone of dentate gyrus of Wistar rat hippocampus assessed as upregulation of TuJ1 expression at 10 uM incubated for 7 days followed by 48 hrs incubation in presence of serum and absence of EGF by DAPI staining-based fluorescence microscopic analysis in presence of melatonin receptor antagonist luzindole; type: functional; conditions: Primary neuron
Summary of the method: (§2)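 Neurospheres came from the SGZ of the dentate gyrus of adult male Wistar rats (8-12 weeks). They were grown in DMEM/F12 with 10 ng/mL EGF, 10 ng/mL FGF and B27. After 3 days, cultures were treated with compounds for 7 days. They were then plated on poly-L-lysine coverslips for 48 h with serum and without growth factors. Cells were immunostained for TuJ1 and MAP-2 with DAPI nuclei. Positive cells were counted by fluorescence microscopy in five NS per condition over three independent experiments. Untreated cultures gave basal values.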

[3] = as §1, with “maturation” for “differentiation”, “MAP-2” for “TuJ1”, “days” for “days followed by 48 hrs incubation in presence of serum and absence of EGF”; type: functional, tissue-based; conditions: Primary neuron; summary of the method: as §2
[4] = Permeability of the compound at 100 ug/ml after 240 mins by PAMPA; type: physicochemical; conditions: 4 h
Summary of the method: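 For PAMPA-BBB, the filter was coated with porcine brain lipid in dodecane (20 mg/mL). Donor compound was 100 µg/mL in PBS:ethanol 70:30, pH 7.4, and the acceptor held PBS:ethanol 70:30. Plates were incubated 240 min at 25 °C. Acceptor concentration was read by UV-Vis at five wavelengths in four wells, over at least three runs. Eleven quality-control standards were included.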

[5] = Induction of primary neuronal stem cell maturation derived from subgranular zone of dentate gyrus of Wistar rat hippocampus assessed as upregulation of MAP-2 expression incubated for 7 days by DAPI staining-based fluorescence microscopic analysis; type: functional; conditions: Primary neuron; summary of the method: as §2
[6] = biological target: Glycogen synthase kinase-3 beta (Homo sapiens) (UniProt P49841); assay: Binding affinity to GSK-3beta receptor (unknown origin) at 10 uM
Glycogen synthase kinase-3 beta (Homo sapiens), sequence (P49841 whole entry, looked up): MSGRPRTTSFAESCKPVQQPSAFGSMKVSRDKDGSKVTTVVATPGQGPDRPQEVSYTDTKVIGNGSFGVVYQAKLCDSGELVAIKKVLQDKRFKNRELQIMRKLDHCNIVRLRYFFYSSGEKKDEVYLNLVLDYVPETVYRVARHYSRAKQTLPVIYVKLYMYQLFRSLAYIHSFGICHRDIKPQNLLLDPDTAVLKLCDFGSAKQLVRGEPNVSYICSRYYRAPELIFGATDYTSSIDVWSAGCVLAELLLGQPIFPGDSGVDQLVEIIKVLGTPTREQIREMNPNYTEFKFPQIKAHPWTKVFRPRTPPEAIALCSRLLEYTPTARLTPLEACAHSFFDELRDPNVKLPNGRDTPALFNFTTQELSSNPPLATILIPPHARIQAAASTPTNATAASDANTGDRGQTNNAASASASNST

[7] = biological target: Cannabinoid receptor 1 (Homo sapiens) (UniProt P21554); assay: Binding affinity to CB1 receptor (unknown origin) at 10 uM
Cannabinoid receptor 1 (Homo sapiens), sequence (P21554 whole entry): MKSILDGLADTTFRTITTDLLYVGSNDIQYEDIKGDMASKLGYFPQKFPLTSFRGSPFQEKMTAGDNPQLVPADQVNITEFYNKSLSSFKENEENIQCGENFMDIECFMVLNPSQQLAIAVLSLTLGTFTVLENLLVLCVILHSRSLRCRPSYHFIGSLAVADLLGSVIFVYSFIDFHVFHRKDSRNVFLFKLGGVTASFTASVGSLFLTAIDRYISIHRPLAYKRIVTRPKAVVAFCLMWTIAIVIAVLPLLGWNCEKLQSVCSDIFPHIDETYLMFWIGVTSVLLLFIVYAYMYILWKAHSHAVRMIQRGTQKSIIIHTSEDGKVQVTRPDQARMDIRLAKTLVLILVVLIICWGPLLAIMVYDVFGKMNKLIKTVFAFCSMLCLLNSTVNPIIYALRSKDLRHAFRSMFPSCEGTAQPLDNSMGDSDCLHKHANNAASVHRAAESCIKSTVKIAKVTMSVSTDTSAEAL

[8] = biological target: Cannabinoid receptor 2 (Homo sapiens) (UniProt P34972); assay: Binding affinity to CB2 receptor (unknown origin) at 10 uM
Cannabinoid receptor 2 (Homo sapiens), sequence (P34972 whole entry): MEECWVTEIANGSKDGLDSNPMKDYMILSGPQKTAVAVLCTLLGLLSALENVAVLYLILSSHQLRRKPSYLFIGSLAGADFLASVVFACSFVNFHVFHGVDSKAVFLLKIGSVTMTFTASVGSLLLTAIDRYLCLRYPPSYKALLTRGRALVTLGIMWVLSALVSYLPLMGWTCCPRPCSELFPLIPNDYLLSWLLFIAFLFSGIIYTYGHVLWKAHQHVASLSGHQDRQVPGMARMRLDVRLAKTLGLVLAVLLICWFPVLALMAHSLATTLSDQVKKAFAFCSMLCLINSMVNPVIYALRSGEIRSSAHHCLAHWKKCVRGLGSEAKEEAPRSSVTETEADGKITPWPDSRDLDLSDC

[9] = biological target: T1, 5-hydroxytryptamine receptor 1A (Homo sapiens) (UniProt P08908); assay: Binding affinity to 5HT-1A receptor (unknown origin) at 10 uM
T1 sequence (whole entry): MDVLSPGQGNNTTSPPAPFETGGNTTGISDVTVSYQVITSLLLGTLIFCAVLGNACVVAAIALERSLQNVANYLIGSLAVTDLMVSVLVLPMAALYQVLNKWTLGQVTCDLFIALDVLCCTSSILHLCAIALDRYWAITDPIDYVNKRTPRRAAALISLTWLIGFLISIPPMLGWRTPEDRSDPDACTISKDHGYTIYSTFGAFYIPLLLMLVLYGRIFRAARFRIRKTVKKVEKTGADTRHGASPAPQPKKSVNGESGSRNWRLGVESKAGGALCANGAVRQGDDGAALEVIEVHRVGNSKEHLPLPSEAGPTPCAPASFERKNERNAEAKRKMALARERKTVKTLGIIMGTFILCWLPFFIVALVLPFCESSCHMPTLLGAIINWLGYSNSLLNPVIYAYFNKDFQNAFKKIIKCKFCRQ

[10] = biological target: T2, 5-hydroxytryptamine receptor 2C (Homo sapiens) (UniProt P28335); assay: Binding affinity to 5HT-2C receptor (unknown origin) at 10 uM
T2 sequence (whole entry): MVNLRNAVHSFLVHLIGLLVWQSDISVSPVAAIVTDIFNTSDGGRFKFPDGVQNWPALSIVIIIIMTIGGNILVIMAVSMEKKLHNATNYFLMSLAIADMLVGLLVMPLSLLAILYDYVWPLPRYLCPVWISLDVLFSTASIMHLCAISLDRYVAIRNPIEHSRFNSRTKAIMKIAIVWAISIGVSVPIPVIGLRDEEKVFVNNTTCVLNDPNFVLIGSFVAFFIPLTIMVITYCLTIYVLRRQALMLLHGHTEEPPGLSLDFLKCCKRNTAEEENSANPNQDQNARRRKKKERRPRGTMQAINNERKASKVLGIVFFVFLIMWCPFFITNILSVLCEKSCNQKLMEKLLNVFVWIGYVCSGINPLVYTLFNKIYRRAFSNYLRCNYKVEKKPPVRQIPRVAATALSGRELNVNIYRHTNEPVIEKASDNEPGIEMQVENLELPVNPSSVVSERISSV

[11] = biological target: T3, Peroxisome proliferator-activated receptor gamma (Homo sapiens) (UniProt P37231); assay: Binding affinity to PPARgamma (unknown origin) at 10 uM
T3 sequence (whole entry): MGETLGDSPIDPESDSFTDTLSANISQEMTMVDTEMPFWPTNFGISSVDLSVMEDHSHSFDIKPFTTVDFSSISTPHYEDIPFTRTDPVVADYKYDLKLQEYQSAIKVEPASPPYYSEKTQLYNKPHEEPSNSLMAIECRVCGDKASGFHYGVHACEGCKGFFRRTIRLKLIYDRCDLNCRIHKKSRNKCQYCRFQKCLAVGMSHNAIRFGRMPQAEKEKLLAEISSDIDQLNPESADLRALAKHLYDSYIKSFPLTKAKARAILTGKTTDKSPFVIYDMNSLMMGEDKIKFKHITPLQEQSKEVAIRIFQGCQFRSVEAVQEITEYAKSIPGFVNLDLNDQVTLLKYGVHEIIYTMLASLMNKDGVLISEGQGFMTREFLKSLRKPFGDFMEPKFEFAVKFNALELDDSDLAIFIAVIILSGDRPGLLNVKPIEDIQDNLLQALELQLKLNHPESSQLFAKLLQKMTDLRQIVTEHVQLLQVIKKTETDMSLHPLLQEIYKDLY

[12] = biological target: T4, Melatonin receptor type 1B (Homo sapiens) (UniProt P49286); assay: Agonist activity at human recombinant melatonin receptor-2 expressed in CHO cells assessed as decrease of cAMP level after 10 mins by HTRF assay relative to melatonin; type: functional, cell-based
T4 sequence (whole entry): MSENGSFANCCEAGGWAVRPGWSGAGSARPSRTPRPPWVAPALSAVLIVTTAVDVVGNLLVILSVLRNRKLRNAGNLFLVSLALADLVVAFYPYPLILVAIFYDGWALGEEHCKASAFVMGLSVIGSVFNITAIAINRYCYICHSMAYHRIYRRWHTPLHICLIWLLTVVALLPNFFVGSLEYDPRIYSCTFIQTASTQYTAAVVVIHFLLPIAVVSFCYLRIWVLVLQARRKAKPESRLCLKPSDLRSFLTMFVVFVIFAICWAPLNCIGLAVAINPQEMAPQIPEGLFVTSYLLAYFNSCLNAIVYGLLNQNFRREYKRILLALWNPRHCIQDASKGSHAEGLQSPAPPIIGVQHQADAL

Melatonin receptor type 1A, sequence (P48039 whole entry): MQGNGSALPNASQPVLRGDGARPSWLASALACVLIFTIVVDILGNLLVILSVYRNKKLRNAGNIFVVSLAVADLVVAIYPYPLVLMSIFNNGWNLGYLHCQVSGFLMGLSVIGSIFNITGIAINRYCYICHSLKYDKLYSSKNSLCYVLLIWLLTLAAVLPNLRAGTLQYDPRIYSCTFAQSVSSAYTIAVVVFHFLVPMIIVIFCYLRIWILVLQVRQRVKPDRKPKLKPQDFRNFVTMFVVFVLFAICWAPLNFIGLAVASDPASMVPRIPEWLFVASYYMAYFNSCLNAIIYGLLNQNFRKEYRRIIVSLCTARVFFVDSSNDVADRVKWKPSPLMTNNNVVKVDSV

What does the source list for `COc1ccc2[nH]cc(CCc3nnc(C)o3)c2c1`?
Ki [1]: 709 nM; Ratio Ki (Homo sapiens): 3.6; Activity [2]: inactive; Activity [3]: inactive; permeability [4]: permeable; Activity [5]: Dose-dependent effect; Activity [6]: inactive; Activity [7]: inactive; Activity [8]: inactive; Activity [9]: inactive; Activity [10]: inactive; Activity [11]: inactive; Emax [12]: 92%
